# Measured values published in ChEMBL document CHEMBL2311437, “Synthesis, molecular docking and evaluation of thiazolyl-pyrazoline derivatives containing benzodioxole as potential anticancer agents” (Bioorg Med Chem, 2013).
# Columns and labels:
# MCF7 [1] = experiment: Antiproliferative activity against human MCF7 cells after 48 hrs by MTT assay; assay type: functional, cell-based; conditions: MCF7, 48 h
# [2] = Antiproliferative activity against mouse B16/F10 cells after 48 hrs by MTT assay; assay type: functional, cell-based; conditions: B16-F10, 48 h
# In short: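 Cells seeded 7×10^3/well, grown 24 h, then exposed 48 h to compounds at final 0.1–100 µg/mL. MTT (5 mg/mL in PBS) added for 4 h, then 10% SDS in 0.01 N HCl, 18 h at 37 °C. Absorbance read at 570 nm. Survival given as % of untreated cells. IC50 taken from replicates of 6 wells over at least three independent experiments.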
# [3] = biological target: Receptor tyrosine-protein kinase erbB-2 (Homo sapiens, UniProt P04626); experiment: Inhibition of human HER2 cytoplasmic domain (amino acids 676 to 1245) expressed in Sf9 cells by DELFIA time resolved fluorometry
# In short: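 His6-tagged HER-2 was expressed in Sf-9 cells (3-day infection) and Ni-NTA purified at 4 °C. Assay measures autophosphorylation. Compound in 25 mM HEPES pH 7.4 (DMSO <0.1%) preincubated 10 min at RT with 12.5 ng enzyme. Then buffer (MnCl2, Na3VO4, DTT) and 0.1 mM ATP-50 mM MgCl2 (stock mix) added for 1 h. Readout: europium anti-phosphotyrosine, 1 h, ex 340/em 615 nm. IC50 from eight-concentration inhibition curves.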
# [4] = biological target: Receptor tyrosine-protein kinase erbB-2 (Mus musculus) (UniProt P70424); experiment: Inhibition of HER2 in mouse B16/F10 cells assessed as down regulation of HEr2 protein levels after 24 hrs by Western blotting method; assay type: cell-based
# In short: (§1)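 Cells treated 24 h, harvested and lysed in Tris pH 7.5/NaCl/NP-40 buffer with phosphatase and protease inhibitors. Protein quantified by BCA. Separation by 10% SDS–PAGE, transfer to PVDF, blocking in 5% milk 2 h at RT. Probed overnight at 4 °C with anti-HER-2 or anti-cleaved caspase 3, then HRP secondary antibody.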
# MCF7 [5] = experiment: Induction of apoptosis in human MCF7 cells assessed as increase in cleaved caspase 3 levels after 24 hrs by Western blotting method; assay type: functional, cell-based; in short: as §1
# B16-F10 = experiment: Induction of apoptosis in mouse B16/F10 cells assessed as increase in cleaved caspase 3 levels after 24 hrs by Western blotting method; assay type: functional, cell-based; in short: as §1
# Chain of Receptor tyrosine-protein kinase erbB-2 (P04626 whole entry, the tested form may be a part): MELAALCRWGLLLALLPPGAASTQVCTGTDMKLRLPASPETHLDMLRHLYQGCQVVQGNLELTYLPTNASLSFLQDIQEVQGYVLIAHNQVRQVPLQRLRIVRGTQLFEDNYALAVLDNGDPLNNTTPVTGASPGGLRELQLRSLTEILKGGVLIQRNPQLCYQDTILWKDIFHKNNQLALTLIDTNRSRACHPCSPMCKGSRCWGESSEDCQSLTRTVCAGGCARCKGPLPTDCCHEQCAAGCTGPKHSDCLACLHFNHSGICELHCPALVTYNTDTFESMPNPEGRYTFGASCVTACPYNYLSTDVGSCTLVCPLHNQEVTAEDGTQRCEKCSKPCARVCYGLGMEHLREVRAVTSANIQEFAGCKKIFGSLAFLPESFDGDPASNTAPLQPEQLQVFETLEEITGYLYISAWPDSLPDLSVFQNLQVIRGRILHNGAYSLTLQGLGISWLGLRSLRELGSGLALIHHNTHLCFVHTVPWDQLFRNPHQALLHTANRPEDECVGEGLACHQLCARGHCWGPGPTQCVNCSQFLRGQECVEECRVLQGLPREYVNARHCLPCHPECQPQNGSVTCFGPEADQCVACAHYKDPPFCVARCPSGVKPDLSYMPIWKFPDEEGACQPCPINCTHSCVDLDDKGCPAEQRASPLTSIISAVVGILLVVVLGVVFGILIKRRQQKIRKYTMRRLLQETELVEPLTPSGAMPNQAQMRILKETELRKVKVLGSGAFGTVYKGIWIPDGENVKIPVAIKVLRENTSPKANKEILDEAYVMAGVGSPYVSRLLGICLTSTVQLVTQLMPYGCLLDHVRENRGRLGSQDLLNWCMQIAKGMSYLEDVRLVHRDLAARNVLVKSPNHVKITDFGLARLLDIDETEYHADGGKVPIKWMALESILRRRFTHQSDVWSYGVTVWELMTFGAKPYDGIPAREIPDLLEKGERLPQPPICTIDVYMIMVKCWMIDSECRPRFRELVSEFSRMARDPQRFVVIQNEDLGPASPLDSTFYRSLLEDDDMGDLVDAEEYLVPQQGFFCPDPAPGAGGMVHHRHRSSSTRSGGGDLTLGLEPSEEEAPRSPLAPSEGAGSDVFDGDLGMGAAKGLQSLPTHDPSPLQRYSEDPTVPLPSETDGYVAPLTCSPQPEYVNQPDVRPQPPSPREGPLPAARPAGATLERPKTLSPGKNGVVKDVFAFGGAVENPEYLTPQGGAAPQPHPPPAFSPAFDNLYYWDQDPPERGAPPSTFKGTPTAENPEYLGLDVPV
# Chain of Receptor tyrosine-protein kinase erbB-2 (Mus musculus) (P70424 whole entry): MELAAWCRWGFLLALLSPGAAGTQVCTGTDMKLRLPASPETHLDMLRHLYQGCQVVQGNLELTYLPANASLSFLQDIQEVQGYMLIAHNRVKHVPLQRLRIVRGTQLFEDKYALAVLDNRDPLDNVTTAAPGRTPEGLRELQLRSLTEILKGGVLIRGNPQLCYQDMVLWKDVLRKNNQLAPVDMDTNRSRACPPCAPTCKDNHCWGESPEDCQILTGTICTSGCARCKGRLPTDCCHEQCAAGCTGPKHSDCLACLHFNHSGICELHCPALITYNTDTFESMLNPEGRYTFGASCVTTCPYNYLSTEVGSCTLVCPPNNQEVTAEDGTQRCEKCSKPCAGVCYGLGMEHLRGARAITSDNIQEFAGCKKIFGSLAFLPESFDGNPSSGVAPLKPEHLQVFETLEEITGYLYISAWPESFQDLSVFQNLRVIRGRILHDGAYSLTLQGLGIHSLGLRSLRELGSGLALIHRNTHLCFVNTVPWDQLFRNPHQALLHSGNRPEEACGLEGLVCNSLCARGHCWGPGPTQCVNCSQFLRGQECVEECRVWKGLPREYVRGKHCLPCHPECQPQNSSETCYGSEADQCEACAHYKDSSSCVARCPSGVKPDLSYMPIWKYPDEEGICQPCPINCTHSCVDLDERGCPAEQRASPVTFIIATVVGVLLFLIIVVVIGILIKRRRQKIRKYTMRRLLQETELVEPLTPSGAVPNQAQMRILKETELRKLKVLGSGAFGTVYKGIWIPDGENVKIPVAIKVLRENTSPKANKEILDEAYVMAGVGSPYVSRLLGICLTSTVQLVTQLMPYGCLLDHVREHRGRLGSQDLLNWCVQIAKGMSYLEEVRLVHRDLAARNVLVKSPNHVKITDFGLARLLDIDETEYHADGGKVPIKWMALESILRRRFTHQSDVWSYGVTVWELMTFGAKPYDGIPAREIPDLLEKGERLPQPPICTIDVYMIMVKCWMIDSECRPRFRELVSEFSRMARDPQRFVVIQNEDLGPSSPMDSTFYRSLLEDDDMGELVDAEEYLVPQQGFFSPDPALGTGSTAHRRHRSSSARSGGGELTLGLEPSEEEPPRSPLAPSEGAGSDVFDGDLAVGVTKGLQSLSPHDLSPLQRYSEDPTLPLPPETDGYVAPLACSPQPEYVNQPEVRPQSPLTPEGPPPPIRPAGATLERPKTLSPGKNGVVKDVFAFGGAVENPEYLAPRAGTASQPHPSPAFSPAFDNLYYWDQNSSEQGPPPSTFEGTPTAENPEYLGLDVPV
SMILES,IC50 (MCF7 [1]),IC50 [2],IC50 [3],inhibition [4],Activity (MCF7 [5]),Activity (B16-F10)
COc1ccc(-c2csc(N3N=C(c4ccc(Cl)cc4)CC3c3ccc4c(c3)OCCO4)n2)cc1 (stereo not given),3030 nM,3120 nM,–,–,–,–
C#Cc1cccc(Nc2ncnc3cc(OCCOC)c(OCCOC)cc23)c1 [ERLOTINIB],–,50 nM,–,–,–,–
COc1ccc(-c2csc(N3N=C(c4ccc(F)cc4)CC3c3ccc4c(c3)OCCO4)n2)cc1 (stereo not given),4530 nM,4430 nM,–,–,–,–
COc1ccc(-c2csc(N3N=C(c4ccc(Cl)cc4)CC3c3ccc4c(c3)OCO4)n2)cc1 (stereo not given),2410 nM,2320 nM,–,–,–,–
Clc1ccc(C2=NN(c3nc(-c4ccc(Br)cc4)cs3)C(c3ccc4c(c3)OCO4)C2)cc1 (stereo not given),1720 nM,1510 nM,2380 nM,–,–,–
Cc1ccc(C2=NN(c3nc(-c4ccc(Br)cc4)cs3)C(c3ccc4c(c3)OCO4)C2)cc1 (stereo not given),1410 nM,1390 nM,2230 nM,–,–,–
COc1ccc(-c2csc(N3N=C(c4ccc(Br)cc4)CC3c3ccc4c(c3)OCCO4)n2)cc1 (stereo not given),870 nM,1120 nM,1320 nM,–,–,–
Brc1ccc(C2=NN(c3nc(-c4ccc(Br)cc4)cs3)C(c3ccc4c(c3)OCCO4)C2)cc1 (stereo not given),320 nM,430 nM,460 nM,–,–,–
COc1ccc(-c2csc(N3N=C(c4ccc(F)cc4)CC3c3ccc4c(c3)OCO4)n2)cc1 (stereo not given),3650 nM,3980 nM,–,–,–,–
Fc1ccc(C2=NN(c3nc(-c4ccc(Br)cc4)cs3)C(c3ccc4c(c3)OCCO4)C2)cc1 (stereo not given),4200 nM,4110 nM,–,–,–,–
COc1ccc(-c2csc(N3N=C(c4ccc(C)cc4)CC3c3ccc4c(c3)OCO4)n2)cc1 (stereo not given),1430 nM,1520 nM,–,–,–,–
Brc1ccc(C2=NN(c3nc(-c4ccc(Br)cc4)cs3)C(c3ccc4c(c3)OCO4)C2)cc1 (stereo not given),90 nM,120 nM,180 nM,Dose-dependent effect,Dose-dependent effect,Dose-dependent effect
COc1ccc(-c2csc(N3N=C(c4ccc(C)cc4)CC3c3ccc4c(c3)OCCO4)n2)cc1 (stereo not given),2680 nM,2870 nM,–,–,–,–
COc1ccc(C2=NN(c3nc(-c4ccc(Br)cc4)cs3)C(c3ccc4c(c3)OCCO4)C2)cc1 (stereo not given),2540 nM,2520 nM,–,–,–,–
Fc1ccc(C2=NN(c3nc(-c4ccc(Br)cc4)cs3)C(c3ccc4c(c3)OCO4)C2)cc1 (stereo not given),3430 nM,3810 nM,–,–,–,–
COc1ccc(-c2csc(N3N=C(c4ccc(Br)cc4)CC3c3ccc4c(c3)OCO4)n2)cc1 (stereo not given),270 nM,320 nM,850 nM,–,–,–
COc1ccc(C2=NN(c3nc(-c4ccc(OC)cc4)cs3)C(c3ccc4c(c3)OCCO4)C2)cc1 (stereo not given),2730 nM,3010 nM,–,–,–,–
Clc1ccc(C2=NN(c3nc(-c4ccc(Br)cc4)cs3)C(c3ccc4c(c3)OCCO4)C2)cc1 (stereo not given),2230 nM,2150 nM,–,–,–,–
COc1ccc(C2=NN(c3nc(-c4ccc(Br)cc4)cs3)C(c3ccc4c(c3)OCO4)C2)cc1 (stereo not given),2470 nM,2540 nM,–,–,–,–
COc1ccc(C2=NN(c3nc(-c4ccc(OC)cc4)cs3)C(c3ccc4c(c3)OCO4)C2)cc1 (stereo not given),2730 nM,2670 nM,–,–,–,–
Cc1ccc(C2=NN(c3nc(-c4ccc(Br)cc4)cs3)C(c3ccc4c(c3)OCCO4)C2)cc1 (stereo not given),1590 nM,1680 nM,–,–,–,–
